# Yeast life ext = yeast lifespan extension; S. cerevisiae growth with nicotinamide, OD615; deaD strain in restrictive glucose medium; inhibition of the nicotinamide effect, % at 10 µM; actives 0.68% (n = 130,000); AID 775;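 active = inhibition above a set limit, placed 3 SD over the median of all compounds, cut at about 26% in these data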;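 note: 0% = nicotinamide-treated wells and 100% = cells grown without nicotinamide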
#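 assay system = DeaD-strain S. cerevisiae | buffer or medium = restrictive glucose medium | reagent = 1.5 mM nicotinamide | compound = 10 µM single point, 0.25% DMSO | incubation = 48 h compound exposure at 30 °C, humidified | signal = OD615 measurement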
# RAM network inh = inhibitors of the yeast RAM network. actives 1.8% (n = 190,000). S. cerevisiae dse1pr::URA3 reporter, 5-FOA growth OD615, 2 d; analog-sensitive cbk1-as2 kinase mutant strain. inhibition, % at 50 µM;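 active = inhibition above a set limit, 3 SD over mean compound inhibition, cut at about 8.4% in these data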;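 note: 0% = DMSO-only wells with no growth and 100% = 10 µM 1-NA-PP1 full growth; inhibition rescues growth on 5-FOA so higher OD means more RAM inhibition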
# BB579 growth dn = reduces growth of yeast BB579 in restrictive medium. S. cerevisiae BB579 growth, OD615, 48 h. inhibition, % at 10 µM. actives 0.51% (n = 140,000);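 active = inhibition above a set limit, 3 SD over the mean compound inhibition, cut at about 44% in these data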
#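 test system = yeast BB579 (DeaD) | buffer or medium = restrictive CSMM-D medium | doses = single compound dose of 10 µM, 0.25% DMSO final | times = 4 h preincubation and 48 h exposure at 30 °C | technique = culture absorbance at 615 nm | benchmarks = amphotericin B 10 µg/mL, positive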
# * hit, by the source's call; · = no result shown. Sampled rows, rich in hits. Any-hit rate of the full collection: about 2.6%.
SMILES,Yeast life ext,RAM network inh,BB579 growth dn
CN([C@@H](Cc1ccc(OS(=O)(=O)c2cccc3cnccc23)cc1)C(=O)N1CCN(c2ccccc2)CC1)S(=O)(=O)c1cccc2cnccc12,6,9.2*,-54
O=C(O)c1n[nH]c2c1CCCC2,-3,1,-8
CC(C)c1ccc(OCC(=O)NC(=S)Nc2ccc3c4c(cccc24)CC3)cc1,-15,9.1*,-35
CS(=O)(=O)N(CC(=O)NCc1ccncc1)c1cc(Cl)ccc1Cl,·,0,·
CCc1cc2c(cc(C(=O)O)n2C)s1,-6,-1,58*
COc1ccc(N(C)S(=O)(=O)c2cccc(C(=O)NC3CCCCC3C)c2)cc1 (stereo unspecified),·,1,·
CC(=O)Oc1ccc2ccccc2c1C(NC(=O)Cc1ccccc1)c1ccccc1 (stereo unspecified),4,9.6*,-78
CCOC(=O)C1CN(S(=O)(=O)c2ccccc2)c2cc(S(=O)(=O)CC)ccc2O1 (stereo unspecified),-4,1,-12
COC(=O)/C(C#N)=C/c1c(Oc2cc(C)cc(C)c2)nc2c(C)cccn2c1=O,2,9.1*,-25
CC(C)CC(=O)Nc1ccc(C(=O)NNC(=S)NC(=O)C2CCCCC2)cc1,0,8.4*,-9
Clc1ccc(N/N=C/c2ccncc2)cc1Cl,-12,0,49*
Cc1onc(-c2ccccc2Cl)c1C(=O)Nc1cccc(-c2cn3cccnc3n2)c1,-4,9.0*,-44
CC(=Nc1ccc2c(c1)nc(CO)n2C)C1=C(O)CC(C)(C)CC1=O,46*,1,-66
CCOC(=O)c1cc(-c2ccccc2)sc1NC(=O)C(C)OC(=O)c1cccc(S(=O)(=O)N(C)C)c1 (stereo unspecified),7,4,-15
COC(=O)Cc1[nH]n(-c2nc3ccccc3s2)c(=O)c1C(C)=O,-8,0,-32
COc1ccc(NC(=O)Cn2c(=O)n(CC(=O)NCc3ccco3)c(=O)c3ccccc32)cc1,5,5,-28
COC(=O)c1ccc2c(=O)n(Cc3ccco3)c(SCC(=O)Nc3ccc(C)c(Cl)c3)nc2c1,-2,2,-65
CC(=O)c1cccc(NC(=O)COC(=O)c2n[nH]c3ccccc23)c1,·,1,·
Cc1cccc(CSc2cccc3cccnc23)c1,-12,-1,96*
COC(=O)C1=C(C)N(CCc2ccccc2)C(=O)/C1=C\c1ccco1,16,11*,-42
C=CCNc1oc(COc2ccc(C)cc2)nc1C#N,-10,1,-1
Cc1ccc(-n2c(C)nn(CCOc3ccccc3)c2=O)cc1,·,0,·
CCN(Cc1cnn(C)c1)Cc1nc(C(c2ccccc2)c2ccccc2)no1,·,-2,·
COc1ccc([C@H]2[C@H](C(=O)OC(C)(C)C)N3N=Cc4ccccc4C3C23C(=O)c2ccccc2C3=O)cc1OC (stereo partly specified),38*,5,-11
O=C(Nc1ccccc1)c1ccc(-c2ccccc2Cl)o1,-2,7,-42
SMILES,Yeast life ext,RAM network inh,BB579 growth dn
CCOC(=O)c1nnc(-c2ccccc2)nc1Sc1ccccc1Cl,-3,11*,-62
CC(Oc1ccc(C#N)cc1)C(=O)c1ccc(F)c(F)c1 (stereo unspecified),·,2,·
CCN1CCN(c2nc3ccccc3nc2C(C#N)S(=O)(=O)c2ccc(C)cc2)CC1 (stereo unspecified),-5,0,-20
COC(=O)c1cc2c(C)nn(-c3ccccc3)c2s1,-27,4,-5
CC(=O)c1ccc(OCc2ccc(C(=O)c3ccccc3)cc2)cc1,·,3,·
CCn1c(=O)c(C(=O)Nc2ccsc2C(=O)OC)c(O)c2ccccc21,9,2,-9
Cc1ccc(-n2nc(C)c3cc(C(=O)O)sc32)cc1,-14,-1,18
Cc1cccc(N2C(=O)/C(=C\c3ccc(OC(F)F)cc3)c3ccccc3C2=O)c1,47*,5,-27
COc1ccc(Cl)cc1-n1c(C)ccc1C,-1,1,-26
COc1ccc(S(=O)(=O)N(C)C)cc1NCC(=O)Nc1cccc(C#N)c1,·,2,·
C=CCNC(=O)CSCc1ccc(Br)cc1,·,2,·
COc1cc(/C=N/OCC(=O)NC2CCCCC2)ccc1OCc1ccccc1,0,7,-16
Clc1cc2nc3ccccn3c2cc1Cl,-32,2,43*
O=C(O)c1cn(C2CC2)c2cc(N3CCN(S(=O)(=O)c4ccc5c(c4)OCCO5)CC3)c(F)cc2c1=O,·,2,·
Clc1cccc(Cl)c1CSc1cc2c(nn1)-c1ccccc1CC2,-6,7,-18
CCOC(=O)Cn1cnc2sc(C(=O)OC)c(C)c2c1=O,·,0,·
Cc1ccccc1N=C(NOCc1ccc(Cl)cc1Cl)c1nonc1N,0,7,-59
Cc1nn(C(C)C(=O)N2CCc3ccccc32)c(C)c1[N+](=O)[O-] (stereo unspecified),-6,4,-10
CC(=O)Oc1ccc(-c2cccc(C(=O)OCC(=O)Nc3ccccc3Oc3ccccc3)c2)cc1,-4,6,-30
CCN1CCN(C(=S)NC(C)c2ccccc2)CC1 (stereo unspecified),1,2,-38
C/C(CC(C)C)=N\NC(=O)Nc1ccccc1,4,4,-30
Cc1cccc(/C(N)=N/OC(=O)c2cccs2)c1,-23,-1,10
COC(=O)C1=C(C(=O)OC)SC(=C2C(=S)C(C)(C)N(C(=O)C(C)C)c3ccccc32)S1,35*,7,-24
Cc1ccc(-c2[nH]nc(N)c2N=Nc2ccccc2C)cc1,-38,2,52*
O=[N+]([O-])c1cccc(N=NN(CCO)c2cccc([N+](=O)[O-])c2)c1,-6,2,-32
SMILES,Yeast life ext,RAM network inh,BB579 growth dn
COc1ccc(N(CC(=O)Nc2ccc3c(c2)OCO3)S(=O)(=O)c2ccccc2)cc1,·,4,·
CC(C)CN1CCN(Cc2cccc3cccnc23)CC1CCO (stereo unspecified),·,0,·
COc1cccc(CN2CCN(c3nc4nonc4nc3N3CCCCC3)CC2=O)c1,·,1,·
CCN1C(=O)[C@H]2[C@H]3[C@H](O)[C@H](O)C/C(=N\OC[C@@H](C)[C@H](OCc4ccccc4)C(C)C)[C@@H]3CC[C@H]2C1=O,2,0,-16
Cc1cc2cc(CNS(=O)(=O)c3ccc4ccccc4c3)ccc2n1C,-4,4,-13
Cc1sc(N/N=C/c2cccnc2)nc1-c1ccc(Cl)cc1,-13,2,-46
COc1ccc2c(c1OC)C(=O)OC2Nc1ncccc1C (stereo unspecified),7,0,-11
N#Cc1ccccc1OCC(=O)NC(N)=O,-10,2,11
CC(C)(C)OC(=O)N1CCC2(CC1)C(C#N)=C(N)OC1=C2C(=O)CCC1,·,0,·
N#C/C(=C\c1ccc(-c2ccc(C(=O)O)cc2)o1)C(=O)NCC1CCCO1 (stereo unspecified),0,2,-33
C=CCO/N=C/C1C(=O)CC(C)(C)CC1=O,39*,3,-12
O=C(O)/C=C/C(=O)NC1CCC(CC2CCC(NC(=O)/C=C/C(=O)O)CC2)CC1 (stereo unspecified),·,1,·
CCCn1c(=O)c(C(=O)NNS(=O)(=O)c2ccc(C)cc2)c(O)c2ccccc21,21,3,-13

# Source: PubChem (SRMLSC)
